ChEMBL document CHEMBL3992512, “The Discovery and Hit-to-Lead Optimization of Tricyclic Sulfonamides as Potent and Efficacious Potentiators of Glycine Receptors” (J Med Chem, 2017)
pEC50, pKd: −log10 of the molar value. Converted amounts (≈) assume the structure as drawn. The source made the active and inactive calls.

Assays:
[1] = molecular target: Glycine receptor alpha-3/beta (Homo sapiens) (UniProt O75311+P48167); assay: Positive allosteric modulation of human glycine alpha3beta receptor expressed in HEK293T cells assessed as compound concentration required to induce up to 3-fold leftward shift in glycine-induced increase in chloride ion flux after 4 mins by Schild plot analysis; type: cell-based
Procedure, shortened: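 HEK293T cells stably expressing human GlyRα3β, ~12000 cells/well, plated overnight and loaded with membrane potential blue dye. Glycine 1:2 dilution series premixed with compound at varying concentrations in HEPES/NaCl/mannitol buffer, pH 7.4. FLIPR fluorescence read 4 min and processed as AUC over baseline. mEC₃ is the lowest tested concentration giving a ≥3-fold leftward shift of glycine EC₅₀.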

[2] = Intrinsic clearance in mouse liver microsomes up to 40 mins in presence of NADPH; type: ADME, microsome; details: read-out: CLH
[3] = Passive apparent permeability in MDCK cells; type: ADME, cell-based, Canis lupus familiaris; details: dog
Procedure, shortened: (§1)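 Bidirectional transport at 5 μM, in triplicate, across MDCK cells carrying control vector, human MDR1 or human ABCG2 (BCRP). Passive Papp is the mean of both directions in vector-control cells. Efflux ratios come from the MDR1 and BCRP lines.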

human MDR1 = assay: Efflux ratio of passive apparent permeability in MDCK cells harboring human MDR1; type: ADME, cell-based, Canis lupus familiaris; details: dog; procedure, shortened: as §1
human BCRP = assay: Efflux ratio of passive apparent permeability in MDCK cells harboring human BCRP; type: ADME, cell-based, Canis lupus familiaris; details: dog; procedure, shortened: as §1
Mus musculus [4] = organism: Mus musculus; assay: Ex vivo positive allosteric modulation of glycine receptor in C57BL/6 mouse spinal cord assessed as potentiation of glycine-induced post synaptic current amplitude at 0.5 uM at holding potential of -60 mV after 10 mins in presence of sodium channel inhibitor TTX/AMPA/kainate receptor antagonist CNQX/GABAa receptor antagonist bicuculline/NMDA receptor antagonist APV by electrophysiology method relative to glycine alone
Procedure, shortened: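 Adult mouse spinal cord slices; dorsal horn neurons in laminae I–II were identified histologically and confirmed glycinergic by focal glycine (20 μM) with strychnine (10 μM) reversal. Postsynaptic current amplitude was recorded with glycine 20 μM alone, then with glycine plus compound at 0.5 μM, then with strychnine added. The readout is the mean ratio of PSC amplitude (compound + glycine / glycine alone), n = 5.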

Plasma [5] = assay: Unbound Cmax in mouse plasma at 30 mg/kg, ip; type: ADME, organism-based; details: in vivo
[6] = Drug degradation in neutral buffer at 37 degC after 1 hr
Procedure, shortened: (§2)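 Buffer stability was followed as percent decomposition at three conditions: neutral buffer at 37 °C over 1 h, pH 2 acidic buffer at room temperature, and pH 11 basic buffer at room temperature up to 20 h.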

[7] = Chemical stability in pH 2 acidic buffer at room temperature measured immediately; type: physicochemical; procedure, shortened: as §2
[8] = Drug degradation in pH 11 basic buffer at room temperature measured after 20 hrs; procedure, shortened: as §2
Plasma [9] = assay: Stability in mouse plasma; type: ADME, cell-free
[10] = Ratio of unbound Cmax in mouse brain to EC50 for glycine alpha3 receptor in mouse model of spared nerve injury-induced tactile allodynia at 60 mg/kg, po
[11] = Ratio of unbound Cmax in mouse brain to EC50 for glycine alpha3 receptor in mouse model of spared nerve injury-induced tactile allodynia at 30 mg/kg, ip
Procedure, shortened: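 After intraperitoneal dosing, brains were collected at multiple time points. Unbound brain concentration is total brain concentration × brain fraction unbound, divided by mouse GlyRα3 potentiation EC₅₀.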

[12] = molecular target: T1, Glycine receptor subunit alpha-3 (Homo sapiens, UniProt O75311); assay: Positive allosteric modulation of human glycine alpha3 receptor expressed in HEK293T cells assessed as potentiation of glycine-induced increase in chloride ion flux after 4 mins by membrane potential blue dye based FLIPR assay; type: cell-based, HEK-293T
T1 sequence (O75311 whole entry): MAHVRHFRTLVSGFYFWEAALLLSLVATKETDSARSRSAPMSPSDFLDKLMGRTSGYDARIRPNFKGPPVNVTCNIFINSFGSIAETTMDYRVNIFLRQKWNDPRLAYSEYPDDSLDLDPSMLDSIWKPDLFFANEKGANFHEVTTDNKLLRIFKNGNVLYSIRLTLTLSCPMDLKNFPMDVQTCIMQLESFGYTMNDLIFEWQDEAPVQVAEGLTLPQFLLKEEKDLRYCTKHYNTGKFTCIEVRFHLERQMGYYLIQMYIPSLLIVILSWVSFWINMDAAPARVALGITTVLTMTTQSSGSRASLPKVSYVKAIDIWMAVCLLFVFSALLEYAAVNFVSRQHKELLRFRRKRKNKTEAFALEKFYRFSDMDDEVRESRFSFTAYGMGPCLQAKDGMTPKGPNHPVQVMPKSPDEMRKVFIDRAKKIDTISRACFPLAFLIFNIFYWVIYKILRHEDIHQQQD

[13] = molecular target: T1, Glycine receptor subunit alpha-3; assay: Binding affinity to human glycine alpha3 receptor expressed in HEK293T cells by SPR assay; design: species or system HEK-293T
Mus musculus [14] = assay: Antiallodynic activity in mouse model of spared nerve injury-induced tactile allodynia assessed as tactile threshold at 30 mg/kg, po measured 90 mins post dose by Von Frey filament assay; type: functional, organism-based
[15] = Solubility in phosphate buffered saline; type: physicochemical
[16] = Solubility in fasted state simulated intestinal fluid; type: physicochemical
[17] = Ratio of unbound Cmax in mouse brain to EC50 for glycine alpha3 receptor in mouse model of spared nerve injury-induced tactile allodynia at 30 mg/kg, po
Procedure, shortened: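 Mice dosed orally; unbound brain Cmax is total brain concentration × brain fraction unbound, sampled at multiple time points. It is divided by EC₅₀ for potentiation of mouse GlyRα3.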

[18] = Ratio of unbound Cmax in mouse brain to EC50 for glycine alpha3 receptor in mouse model of spared nerve injury-induced tactile allodynia at 50 mg/kg, po
Liver [19] = assay: Drug metabolism in mouse liver microsomes assessed as oxidation of quinolinone core up to 40 mins in presence of NADPH; type: ADME, microsome
Liver [20] = assay: Drug metabolism in mouse liver microsomes assessed as oxidation of pyrrolidine ring up to 40 mins in presence of NADPH; type: ADME, microsome
Liver [21] = assay: Drug metabolism in mouse liver microsomes assessed as oxidation of benzodioxolane moiety up to 40 mins in presence of NADPH; type: ADME, microsome
Plasma [22] = assay: Unbound Cmax in mouse plasma at 50 mg/kg, ip; type: ADME, organism-based; details: in vivo

SMILES | MEC [1] [µM] | microsomal CLint [2] [µL/min/mg] | Papp [3] [nm/s] | efflux ratio (human MDR1) | efflux ratio (human BCRP) | further results
CN1C(=O)[C@H]2CN(S(=O)(=O)c3ccc4c(c3)OCO4)C[C@H]2c2cnccc21 | > 25 | 213 | 140 | 1 | 0.9 | Activity (Mus musculus [4]): inactive
CN1C(=O)[C@]2(F)CN(S(=O)(=O)c3ccc4c(c3)OCO4)C[C@@H]2c2cnccc21 (racemic) | > 25 | – | – | – | – | –
O=S(=O)(c1ccc2c(c1)OCO2)N1C[C@@H]2c3ccccc3-n3ccnc3[C@@H]2C1 | 3.1 | 901 | 580 | 1.7 | 1.3 | fCmax (Plasma [5]): 0.13 µM
CN1C(=O)[C@]2(C#N)CN(S(=O)(=O)c3ccc4c(c3)OCO4)C[C@@H]2c2cnccc21 (racemic) | > 25 | – | – | – | – | –
CN1C(=O)[C@@H]2CN(S(=O)(=O)c3ccc4c(c3)OCO4)C[C@]2(C)c2cnccc21 (racemic) | > 25 | – | – | – | – | –
CN1C(=O)[C@@H]2CN(S(=O)(=O)c3ccc4ocnc4c3)C[C@@H]2c2cnccc21 | 0.39 | 73 | 250 | 3.6 | 1.1 | Drug degradation [6]: 50%; Stability [7]: Unstable; Drug degradation [8]: 30%; Stability (Plasma [9]): Unstable
C[C@@H]1[C@@H]2c3cnccc3N(C)C(=O)[C@@H]2CN1S(=O)(=O)c1ccc2c(c1)OCO2 | > 25 | – | – | – | – | –
CN1C(=O)[C@@H]2CN(S(=O)(=O)c3ccc4ncn(C)c4c3)C[C@@H]2c2cnccc21 | 3.1 | – | – | – | – | –
CN1C(=O)[C@@H]2CN(S(=O)(=O)c3ccc4scnc4c3)C[C@@H]2c2cnccc21 | 1.56 | 79 | 480 | 3.3 | 1.4 | Ratio [10]: 0.15
CN1C(=O)[C@@H]2CN(S(=O)(=O)c3ccc4c(c3)OCO4)C[C@@H]2c2cc(F)ccc21 (racemic) | 0.78 | 761 | – | – | – | –
CN1C(=O)[C@@H]2CN(S(=O)(=O)c3ccc4c(c3)OCO4)C[C@@H]2c2ccncc21 (racemic) | 6.3 | 225 | – | – | – | –
C[C@@H]1[C@@H]2C(=O)N(C)c3ccncc3[C@@H]2CN1S(=O)(=O)c1ccc2c(c1)OCO2 | 3.1 | – | – | – | – | –
CN1C(=O)[C@H]2CN(S(=O)(=O)c3ccc4c(c3)OCO4)C[C@H]2c2ccccc21 | 6.3 | 2440 | – | – | – | –
CN1C(=O)[C@@H]2CN(S(=O)(=O)c3ccc4c(c3)OCC4)C[C@@H]2c2cnccc21 | 1.56 | 177 | 280 | 2.9 | 0.7 | Ratio [10]: 0.38
CN1C(=O)[C@@H]2CN(S(=O)(=O)c3ccc(F)c(Cl)c3)C[C@@H]2c2cnccc21 | 3.1 | 432 | 490 | 1.2 | 1.1 | –
C[C@H]1[C@@H]2C(=O)N(C)c3ccncc3[C@@H]2CN1S(=O)(=O)c1ccc2c(c1)OCO2 | > 25 | – | – | – | – | –
O=S(=O)(c1ccc2c(c1)OCO2)N1C[C@@H]2c3nccn3-c3ccccc3[C@@H]2C1 | 6.3 | 1670 | – | – | – | –

SMILES | MEC [1] [µM] | microsomal CLint [2] [µL/min/mg] | Papp [3] [nm/s] | efflux ratio (human MDR1) | efflux ratio (human BCRP) | further results
CN1C(=O)[C@@H]2CN(S(=O)(=O)c3ccc4nc[nH]c4c3)C[C@@H]2c2cnccc21 | 3.1 | < 14 | – | – | – | Ratio [11]: 0.047
C[C@@H]1[C@H]2C(=O)N(C)c3ccncc3[C@H]2CN1S(=O)(=O)c1ccc2c(c1)OCO2 | > 25 | – | – | – | – | pEC50 [12]: < 4.60; pKd [13]: < 4.70
CC(C)C[C@H](CN)CC(=O)O | – | – | – | – | – | Activity (Mus musculus [14]): Active
CN1C(=O)[C@@H]2CN(S(=O)(=O)c3ccn4ccnc4c3)C[C@@H]2c2cnccc21 | 3.1 | 36 | 160 | 30 | 8.3 | –
C[C@@H]1[C@H]2c3cnccc3N(C)C(=O)[C@H]2CN1S(=O)(=O)c1ccc2c(c1)OCO2 | > 25 | – | – | – | – | –
C[C@H]1[C@H]2c3cnccc3N(C)C(=O)[C@H]2CN1S(=O)(=O)c1ccc2c(c1)OCO2 | > 25 | – | – | – | – | –
CN1C(=O)[C@@H]2CN(S(=O)(=O)c3ccc4c(c3)OCO4)C[C@@H]2c2cc(C#N)ccc21 (racemic) | 12.5 | 374 | – | – | – | –
C[C@H]1[C@@H]2c3cnccc3N(C)C(=O)[C@@H]2CN1S(=O)(=O)c1ccc2c(c1)OCO2 | > 25 | – | – | – | – | –
CN1C(=O)[C@@H]2CN(S(=O)(=O)c3ccc4c(c3)OCO4)C[C@@H]2c2cnccc21 | 0.2 | 151 | 520 | 0.8 | 0.9 | solubility [15]: 235 µM (≈ 91 µg/mL); solubility [16]: 296 µM (≈ 115 µg/mL); fold change (FC) (Mus musculus [4]): 4.9; Ratio [17]: 0.62
CN1C(=O)[C@@H]2CN(S(=O)(=O)c3ccc4c(c3)OCO4)C[C@@H]2c2cc(O)ccc21 | 0.39 | 499 | 180 | 3.2 | 3.1 | –
CN1C(=O)[C@@H]2CN(S(=O)(=O)c3ccc4c(c3)OCO4)C[C@@H]2c2ncccc21 | 0.78 | 136 | 450 | 1.5 | 1 | solubility [15]: 7 µM (≈ 2.71 µg/mL); solubility [16]: 28 µM (≈ 10.8 µg/mL); Ratio [17]: 0.006
CN1C(=O)[C@@H]2CN(S(=O)(=O)c3ccc4c(c3)OCO4)C[C@@H]2c2cccnc21 (racemic) | 3.1 | 760 | – | – | – | –
CN1C(=O)[C@@H]2CN(S(=O)(=O)c3ccc4c(c3)CCO4)C[C@@H]2c2cnccc21 | 3.1 | 225 | 500 | 4.3 | 1.2 | Ratio [18]: 0.19
CN1C(=O)[C@]2(C)CN(S(=O)(=O)c3ccc4c(c3)OCO4)C[C@@H]2c2ccccc21 (single isomer, unassigned) | > 25 | – | – | – | – | –
CN1C(=O)[C@@H]2CN(S(=O)(=O)c3ccc4c(c3)OCO4)C[C@@H]2c2ccccc21 | 0.78 | – | 460 | – | – | Drug metabolism (Liver [19]): Metabolite_Detected; Drug metabolism (Liver [20]): Metabolite_Detected; Drug metabolism (Liver [21]): Metabolite_Detected; fCmax (Plasma [22]): 0.07 µM
CN1C(=O)[C@@H]2CN(S(=O)(=O)c3ccc4ccoc4c3)C[C@@H]2c2cnccc21 | 1.56 | 115 | – | – | – | –
